According to ChEMBL document CHEMBL4007450, “Development of 1,2,4-Oxadiazoles as Potent and Selective Inhibitors of the Human Deacetylase Sirtuin 2: Structure-Activity Relationship, X-ray Crystal Structure, and Anticancer Activity” (J Med Chem, 2017):
pIC50: −log10 of the molar value. Calls of active or inactive are those of the source. The calls are words filed in the database; no cut-off is given here.

Legend:
MDA-MB-231 [1] = assay: Induction of apoptosis in human MDA-MB-231 cells assessed as pre-G1 accumulation at 25 uM after 48 hrs by propidium iodide staining-based FACS analysis; type: functional
How it was run: (§1)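 MDA-MB-231 breast cancer cells were grown in DMEM with 10% FBS, 2 mM L-glutamine and antibiotics, then exposed for 48 h at 5, 10, 25 or 50 μM. 2.5×10^5 cells were stained in hypotonic buffer with 50 µg/mL PI, 0.1% Triton X-100, 0.1% citrate and RNase A for 30 min in the dark. Pre-G1 fraction was measured by flow cytometry. Biological duplicates, mean ± SD.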

K562 = assay: Induction of apoptosis in human K562 cells assessed as pre-G1 accumulation at 25 uM after 48 hrs by propidium iodide staining-based FACS analysis; type: functional
How it was run: (§2)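 Leukemia cells (U937, NB4, HL-60, K562) were grown in RPMI-1640 with 10% FBS, 2 mM L-glutamine and antibiotics, then treated for 48 h at 5, 10, 25 and 50 μM. 2.5×10^5 cells were stained 30 min in the dark in hypotonic PI buffer (0.1% Triton X-100, 0.1% citrate, 50 µg/mL PI, RNase A). Apoptosis was scored as pre-G1 content by flow cytometry. Duplicates, mean ± SD.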

OCI-AML2 = assay: Antiproliferative activity against human OCI-AML2 cells harboring DNMT3A R635W mutant assessed as cell growth inhibition after 48 hrs by WST1 assay; type: functional, cell-based; details: OCI-AML2, 48 h
How it was run: (§3)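 WST-1 proliferation assay. Cells plated in triplicate at 5×10^3 cells/well and exposed to increasing compound concentrations for 48 h at 37 °C, 5% CO2. WST-1 reagent was then added for 1 h. IC50 was obtained by nonlinear regression of each cell line's dose-response curve.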

NB-4 [2] = assay: Induction of apoptosis in human NB4 cells assessed as pre-G1 accumulation at 25 uM after 48 hrs by propidium iodide staining-based FACS analysis; type: functional; how it was run: as §2
[3] = target: T1, NAD-dependent protein deacetylase sirtuin-2 (Homo sapiens, UniProt Q8IXJ6)
T1 sequence (Q8IXJ6 whole entry): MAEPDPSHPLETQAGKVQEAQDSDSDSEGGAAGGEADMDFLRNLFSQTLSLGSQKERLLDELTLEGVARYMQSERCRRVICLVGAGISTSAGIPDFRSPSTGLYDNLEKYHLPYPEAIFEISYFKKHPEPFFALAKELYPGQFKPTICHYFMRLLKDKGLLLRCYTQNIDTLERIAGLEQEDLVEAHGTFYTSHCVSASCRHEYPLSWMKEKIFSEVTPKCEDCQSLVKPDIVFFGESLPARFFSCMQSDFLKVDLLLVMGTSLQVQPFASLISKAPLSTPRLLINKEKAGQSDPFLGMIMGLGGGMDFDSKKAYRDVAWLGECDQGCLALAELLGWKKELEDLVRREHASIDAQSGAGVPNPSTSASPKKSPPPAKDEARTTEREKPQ

U-937 [4] = assay: Cell cycle arrest in human U937 cells assessed as accumulation at S phase at 25 uM after 48 hrs by propidium iodide staining-based FACS analysis; type: functional
[5] = Antiproliferative activity against human IMS-M2 cells harboring NPM1c+ assessed as cell growth inhibition after 48 hrs by WST1 assay; type: functional, cell-based; details: IMS-M2, 48 h; how it was run: as §3
NB-4 [6] = assay: Antiproliferative activity against human NB4 cells harboring PML-RARalpha [t(15;17)(q22;q12)] mutant assessed as cell growth inhibition after 48 hrs by WST1 assay; type: functional, cell-based; details: NB-4, 48 h; how it was run: as §3
Kasumi 1 = assay: Antiproliferative activity against human Kasumi-1 cells harboring AML1-ETO [t(8:21)] mutant assessed as cell growth inhibition after 48 hrs by WST1 assay; type: functional, cell-based; details: Kasumi 1, 48 h; how it was run: as §3
HL-60 [7] = assay: Antiproliferative activity against human p53 deficient HL60 cells assessed as cell growth inhibition after 48 hrs by WST1 assay; type: functional, cell-based; details: HL-60, 48 h; how it was run: as §3
U-937 [8] = assay: Antiproliferative activity against human U937 cells harboring p53+/- assessed as cell growth inhibition after 48 hrs by WST1 assay; type: functional, cell-based; details: U-937, 48 h; how it was run: as §3
MV4-11 = assay: Antiproliferative activity against human MV4-11 cells harboring FLT3-ITD [t(4;11)(q21;q23)], MLL/MLLT2(AF4) mutant assessed as cell growth inhibition after 48 hrs by WST1 assay; type: functional, cell-based; details: MV4-11, 48 h; how it was run: as §3
OCI-AML-3 = assay: Antiproliferative activity against human OCI-AML3 cells harboring NPM1c+, DNMT3A R882C mutant assessed as cell growth inhibition after 48 hrs by WST1 assay; type: functional, cell-based; details: OCI-AML-3, 48 h; how it was run: as §3
KARPAS-299 = assay: Antiproliferative activity against human KARPAS299 cells harboring NPM1/ALK, [t(2;5)(p23;q35)] mutant assessed as cell growth inhibition after 48 hrs by WST1 assay; type: functional, cell-based; details: KARPAS-299, 48 h; how it was run: as §3
[9] = target: T2, NAD-dependent protein deacetylase sirtuin-3, mitochondrial (Homo sapiens) (UniProt Q9NTG7); assay: Inhibition of human SIRT3 (114 to 380 residues) activity expressed in Escherichia coli using AceCS2 peptide as substrate up to 100 uM after 45 mins in presence of NAD+ by pNCA/GDH-based microplate spectrophotometric analysis
T2 sequence (whole entry): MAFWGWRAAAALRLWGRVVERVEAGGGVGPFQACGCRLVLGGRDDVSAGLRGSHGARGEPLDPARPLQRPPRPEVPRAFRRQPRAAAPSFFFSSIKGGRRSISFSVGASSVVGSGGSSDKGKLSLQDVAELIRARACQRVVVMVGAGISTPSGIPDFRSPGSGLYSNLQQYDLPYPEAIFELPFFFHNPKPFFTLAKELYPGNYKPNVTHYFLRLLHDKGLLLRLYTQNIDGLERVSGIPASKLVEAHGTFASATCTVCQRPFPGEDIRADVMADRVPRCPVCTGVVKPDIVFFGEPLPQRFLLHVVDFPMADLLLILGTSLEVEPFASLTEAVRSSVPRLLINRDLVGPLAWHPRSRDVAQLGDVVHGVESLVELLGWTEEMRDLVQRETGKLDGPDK
How it was run: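 Same pNCA/GDH-coupled 340 nm NADPH read-out as the Sirt2 assay, using 20 mM Na-phosphate pH 7.8 with 3% DMSO at 20 °C for 45 min. Sirt3 (114-380) was used at 5 µM with AceCS2 peptide TRSGacKVMR as substrate. Inhibitors were tested up to 100 µM.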

U-937 [10] = assay: Effect on cell cycle arrest in human U937 cells at 25 uM after 48 hrs by propidium iodide staining-based FACS analysis; type: functional
U-937 [11] = assay: Induction of apoptosis in human U937 cells assessed as pre-G1 accumulation at 50 uM after 48 hrs by propidium iodide staining-based FACS analysis; type: functional; how it was run: as §2
[12] = target: T3, NAD-dependent protein deacetylase sirtuin-1 (Homo sapiens) (UniProt Q96EB6); assay: Inhibition of human full length SIRT1 activity expressed in Escherichia coli using p53 peptide as substrate up to 100 uM after 45 mins in presence of NAD+ by pNCA/GDH-based microplate spectrophotometric analysis
T3 sequence (whole entry): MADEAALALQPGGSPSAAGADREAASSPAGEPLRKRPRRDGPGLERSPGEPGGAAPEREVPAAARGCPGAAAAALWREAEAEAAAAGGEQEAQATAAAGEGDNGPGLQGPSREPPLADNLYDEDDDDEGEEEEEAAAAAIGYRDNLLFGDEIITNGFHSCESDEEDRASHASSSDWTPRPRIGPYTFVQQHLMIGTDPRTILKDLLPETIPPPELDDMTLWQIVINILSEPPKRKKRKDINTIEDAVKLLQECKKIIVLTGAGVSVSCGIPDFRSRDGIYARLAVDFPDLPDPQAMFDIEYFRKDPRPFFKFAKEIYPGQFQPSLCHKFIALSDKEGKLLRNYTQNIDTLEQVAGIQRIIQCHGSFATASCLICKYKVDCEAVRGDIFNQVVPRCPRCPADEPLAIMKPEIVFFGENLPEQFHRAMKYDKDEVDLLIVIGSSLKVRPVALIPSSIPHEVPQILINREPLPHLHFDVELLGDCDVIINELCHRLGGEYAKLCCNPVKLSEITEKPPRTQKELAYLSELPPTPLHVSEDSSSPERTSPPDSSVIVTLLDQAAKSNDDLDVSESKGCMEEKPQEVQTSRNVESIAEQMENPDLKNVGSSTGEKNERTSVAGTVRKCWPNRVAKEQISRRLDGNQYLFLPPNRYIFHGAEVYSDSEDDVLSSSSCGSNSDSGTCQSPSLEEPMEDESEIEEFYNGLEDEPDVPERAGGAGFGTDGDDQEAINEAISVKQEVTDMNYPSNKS
How it was run: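 Full-length Sirt1 at 2 µM with p53 peptide RHKacKLMFK as substrate. Activity was measured in the same coupled pNCA/GDH mix as for Sirt2 (α-ketoglutarate, NADPH, Na-phosphate pH 7.8, 3% DMSO), following NADPH oxidation at 340 nm at 20 °C for 45 min. Compounds were tested up to 100 µM.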

[13] = target: NAD-dependent protein deacylase sirtuin-5, mitochondrial (Homo sapiens) (UniProt Q9NXA8); assay: Inhibition of human SIRT5 (34 to 302 residues) desuccinylase activity expressed in Escherichia coli using peptide as substrate up to 100 uM after 45 mins in presence of NAD+ by pNCA/GDH-based microplate spectrophotometric analysis
[14] = target: NAD-dependent protein deacylase sirtuin-5, mitochondrial (Homo sapiens) (UniProt Q9NXA8); assay: Inhibition of human SIRT5 (34 to 302 residues) deacetylase activity expressed in Escherichia coli using Prx1 peptide as substrate up to 100 uM after 45 mins in presence of NAD+ by pNCA/GDH-based microplate spectrophotometric analysis
NB-4 [15] = assay: Induction of apoptosis in human NB4 cells assessed as pre-G1 accumulation at 10 uM after 48 hrs by propidium iodide staining-based FACS analysis; type: functional, cell-based; how it was run: as §2
NB-4 [16] = assay: Induction of apoptosis in human NB4 cells assessed as pre-G1 accumulation at 50 uM after 48 hrs by propidium iodide staining-based FACS analysis; type: functional; how it was run: as §2
U-937 [17] = assay: Induction of apoptosis in human U937 cells assessed as pre-G1 accumulation at 25 uM after 48 hrs by propidium iodide staining-based FACS analysis; type: functional; how it was run: as §2
MDA-MB-231 [18] = assay: Induction of apoptosis in human MDA-MB-231 cells assessed as pre-G1 accumulation at 50 uM after 48 hrs by propidium iodide staining-based FACS analysis; type: functional; how it was run: as §1
[19] = target: T4, NAD-dependent protein deacetylase sirtuin-2 (Homo sapiens) (UniProt Q8IXJ6); details: 5 to 25 uM
T4 sequence (whole entry): T1 sequence (Q8IXJ6 whole entry)

[20] = target: T4, NAD-dependent protein deacetylase sirtuin-2 (Homo sapiens); details: 5 to 25 uM; remark: listed apart in the source
[21] = target: T3, NAD-dependent protein deacetylase sirtuin-1 (Homo sapiens); details: 100 uM
[22] = target: NAD-dependent protein deacylase sirtuin-5, mitochondrial (Homo sapiens) (UniProt Q9NXA8); assay: Inhibition of human SIRT5 (34 to 302 residues) deacetylase activity expressed in Escherichia coli using Prx1 peptide as substrate at 100 uM after 45 mins in presence of NAD+ by pNCA/GDH-based microplate spectrophotometric analysis
HL-60 [23] = assay: Induction of apoptosis in human HL60 cells assessed as pre-G1 accumulation at 50 uM after 48 hrs by propidium iodide staining-based FACS analysis; type: functional; how it was run: as §2
[24] = target: NAD-dependent protein deacylase sirtuin-5, mitochondrial (Homo sapiens) (UniProt Q9NXA8); assay: Inhibition of human SIRT5 (34 to 302 residues) desuccinylase activity expressed in Escherichia coli using CPS1 peptide as substrate at 100 uM after 45 mins in presence of NAD+ by pNCA/GDH-based microplate spectrophotometric analysis

Sequence of NAD-dependent protein deacylase sirtuin-5, mitochondrial (Homo sapiens) (Q9NXA8 37-310 limits assumed): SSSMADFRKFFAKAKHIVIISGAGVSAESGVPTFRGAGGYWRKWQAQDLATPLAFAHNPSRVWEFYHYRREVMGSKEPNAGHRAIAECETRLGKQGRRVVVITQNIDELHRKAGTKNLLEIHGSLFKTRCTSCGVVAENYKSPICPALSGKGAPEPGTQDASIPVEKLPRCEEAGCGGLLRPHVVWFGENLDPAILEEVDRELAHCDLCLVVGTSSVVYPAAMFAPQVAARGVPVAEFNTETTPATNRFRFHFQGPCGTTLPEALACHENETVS

SMILES | pIC50 (OCI-AML2) | pIC50 [3] | pIC50 [5] | pIC50 (NB-4 [6]) | pIC50 (Kasumi 1) | pIC50 (HL-60 [7]) | pIC50 (U-937 [8]) | pIC50 (MV4-11) | pIC50 (OCI-AML-3) | pIC50 (KARPAS-299) | further results
COc1ccc(-c2noc(CCCBr)n2)cc1 | 4.43 | 4.98 | 4.74 | 4.92 | 4.99 | 4.52 | 4.60 | 4.80 | 4.21 | 4.44 | Activity (MDA-MB-231 [1]): >80%; Activity (K562): >80%; Activity (NB-4 [2]): >80%; Activity (U-937 [4]): Active
BrCCCc1nc(-c2ccc(Br)cc2)no1 | 4.07 |  | 4.00 | 4.31 | 4.25 | 4.00 | < 4.00 | 4.42 | 4.18 | 4.60 | inhibition [9]: inactive; Activity (U-937 [10]): inactive; Activity (U-937 [11]): >80%; inhibition [12]: inactive; inhibition [13]: inactive; inhibition [14]: inactive; Activity (NB-4 [15]): Active
Fc1ccc(-c2noc(CCCBr)n2)cc1 |  | 4.70 |  |  |  |  |  |  |  |  | Activity (NB-4 [16]): 30 - 40%; Activity (U-937 [17]): 11.1 - 37.1%; Activity (MDA-MB-231 [18]): 30 - 40%
N#C/C(=C\c1ccc(-c2cc(Cl)ccc2Cl)o1)C(=O)Nc1cccc2ncccc12 |  |  |  |  |  |  |  |  |  |  | inhibition [19]: inactive; inhibition [20]: inactive; inhibition [21]: Active; inhibition [22]: Active; Activity (HL-60 [23]): 6%; inhibition [24]: Active
